# Screens from PubChem.
# Only a selection was taken, and hits are over-represented in it overall.
# HUVEC prolif 384: inhibitors of HUVEC proliferation, primary screen, cell-based, 384-well | CellTiter-Glo luminescence, 72 h; stronger effect = lower value | viability, % at 10 µM (by protocol) | actives 1.1% (n = 86,000);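 active = viability at or below 30%; inactive = viability above 30%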;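 also: 100% = median luminescence of DMSO-only cell control wells on each plate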
# bCat KO growth: primary screen for growth suppressors in beta-catenin knockout HCT116 cells (colon tumor, human). HCT116 beta-catenin knockout viability, CellTiter-Glo, 60 h; stronger effect = lower value. viability, % at 10 µM. actives 1.5% (n = 140,000);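 active = viability at or under a set limit, the compound median less 4 SD, cut at about 6% in these data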;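 also: 0% = Hyamine 1622 control at 20 µM and 100% = untreated cell control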
# PTEN del growth: growth suppression of PTEN-null HCT116, primary screen, cell-based, CellTiter-Glo | HCT116 PTEN-null viability, 60 h; stronger effect = lower value | viability, % at 10 µM | actives 1.2% (n = 140,000) | AID 827, 2007;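 active = viability at or below a set limit, 4 SD under the median of all tested compounds, cut at about 3.7% in these data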;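 also: PTEN knockout HCT116 line with beta catenin targeted HCT116 as companion control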
# H69AR inhibit: proliferation blockers of H69AR lung cancer cells, primary screen, cell-based, human, 86K library. AID 598, 2007. actives 6% (n = 85,000). H69AR lung tumor viability, ATP luminescence, 72 h; stronger effect = lower value. viability, % at 10 µM;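 active = viability at or below 40%; inactive = viability above 40%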;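 also: multidrug resistant small cell line overexpressing MRP-1 efflux transporter; 100% = mean luminescence of untreated control wells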
# Lung fibro prol: antiproliferative effect on LL 47 fibroblasts – human, LL 47 cells, CellTiter-Glo luminescence, primary screen; LL 47 human lung fibroblast viability, ATP luminescence; stronger effect = lower value; viability, % at 10 µM; actives 1.1% (n = 85,000); AID 719, 2007;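 active = viability at or below 50% in the single dose screen; inactive = viability above 50%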;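 also: compound exposure lasted 72 h before the ATP readout; 100% = median luminescence of untreated cell-only wells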
#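 Material: human LL 47 lung fibroblast cells; quantity: 1,150 cells/well; medium: IMEM plus 15% FBS; doses: 0.1% DMSO in all compound wells; timing: overnight attachment after seeding, then 72 h compound exposure at 37 °C; detection: CellTiter-Glo luminescence; measure: % viability of median cell-only signal; controls: cell-only wells, no compound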
# Starred values were filed as active, the others as inactive; · = not tested or not shown.
SMILES,HUVEC prolif 384,bCat KO growth,PTEN del growth,H69AR inhibit,Lung fibro prol
Cn1nnnc1Sc1ncnc2scc(-c3ccc(F)cc3)c12,·,5.5*,3.7*,·,·
O=C(O)CCC(C(=O)O)n1c(O)c(C2=c3ccccc3=NC2=O)sc1=S (stereo not drawn),85.3,94.8,90.9,93.1,92.8
Cc1cccc(N2CCN(C(=O)c3ccc(CS(=O)(=O)c4ccccc4C)o3)CC2C)c1 (stereo not drawn),43.1,21.1,14.7,24.7*,58.9
CCCCOc1ccc(C(=O)N2CCCC2C(=O)O)cc1 (stereo not drawn),·,101.2,102.5,·,·
CCOC(=O)c1[nH]c(C)c(/C(O)=C2\C(=O)C(=O)N(CCN3CCOCC3)C2c2cccs2)c1C (stereo not drawn),60.2,37.5,32.1,33.4*,90.6
[O-][N+]1=c2ccc(Nc3ccccc3)cc2=NC12CCCCC2,4.6*,1.6*,1.1*,1.2*,12.9*
CN1CCN(c2ccc(NC(=O)Cc3ccccc3)cc2)CC1,90.6,102.9,112.5,94.9,103.3
COc1ccc(NC(=O)CN(C2CCCCC2)S(C)(=O)=O)cc1OC,98.8,111.5,100.3,83.5,95.9
CCCCOc1cccc(C(=O)Nc2ccc(N3CCN(CC)CC3)cc2)c1,71.6,23.5,33.4,42.8,78.6
O=C(CCSc1nnc(-c2ccncc2)o1)Nc1ccccc1,102.3,96.2,88.8,103.2,106.6
COc1ccc(C2C(C#N)=C(N)N(c3cccnc3)C3=C2C(=O)CC(C)(C)C3)cc1OC (stereo not drawn),·,83.9,87.5,·,·
O=C(Nc1ccc(F)cc1)N(CCCN1CCOCC1)Cc1cc2cc3c(cc2[nH]c1=O)OCCO3,81.1,61.6,66.2,61.2,89.5
NC(N)=N/N=C/c1ccc(OCc2ccc(Cl)cc2)cc1,·,1.5*,1.5*,·,·
CCOc1ccc(-n2nc3ccc(NC(=O)c4ccc5c(c4)OCCO5)cc3n2)cc1,41.0,87.4,80.0,13.2*,28.5*
CC(NC(=O)CN(c1cccc(C(F)(F)F)c1)S(=O)(=O)c1ccc(Cl)c([N+](=O)[O-])c1)c1ccccc1 (stereo not drawn),·,5.8*,19.6,·,·
C/C(CC(=O)Nc1ccccc1C)=N\NC(=O)Cc1csc(N)n1,·,104.8,100.7,·,·
CCn1c(SCc2ccc(C#N)cc2)nnc1-c1ccc(S(=O)(=O)N2CCCCC2)cc1,75.4,74.8,66.4,33.7*,86.5
CCc1ccc(NC(=O)CSc2nc3cc(C(=O)OC)ccc3c(=O)n2CC2CCCO2)cc1 (stereo not drawn),48.4,48.4,8.3,3.5*,36.3*
O=C(c1ccco1)N1CCN(c2ncnc3c2[nH]c2ccccc23)CC1,84.4,61.4,62.0,44.6,92.5
COCCNC(=O)CCSc1nc(-c2ccc(OC)cc2)cc(C(F)(F)F)n1,93.3,94.5,82.1,67.9,106.5
C#CCSc1nsc(SCC#C)c1C#N,·,2.7*,5.3,·,·
CCCCC(=O)c1c(O)c2ccccc2oc1=O,·,95.8,97.3,·,·
CCOc1cc2[nH]c(=O)n(CC3CCC(C(=O)NC(C)CC)CC3)c(=O)c2cc1OCC (stereo not drawn),46.5,·,·,83.6,95.9
CC(C)Cn1c(=O)c2c(nc3n2CCCN3CCc2ccccc2)n(C)c1=O,96.6,84.2,86.3,33.6*,93.4
CC(C)COC(=O)C1C(=O)CC(C)(O)C(C(=O)OCC(C)C)C1c1cccnc1 (stereo not drawn),94.3,74.7,86.5,29.4*,98.3
SMILES,HUVEC prolif 384,bCat KO growth,PTEN del growth,H69AR inhibit,Lung fibro prol
Cc1ccc(S(=O)(=O)CC#CCOC(=O)c2ccc([N+](=O)[O-])cc2)cc1,42.6,71.3,91.9,1.6*,42.6*
CCC(C(=O)O/N=C(\N)c1ccccc1)c1ccccc1 (stereo not drawn),75.0,85.1,93.4,1.2*,73.7
Cc1ccc(Cn2nc(C)c(NC(=O)CSc3nc4c(c(C(F)(F)F)n3)CCc3ccccc3-4)c2C)cc1,·,46.4,6.6,·,·
COC(=O)c1cc(NC(=O)c2cccc(C(F)(F)F)c2)c(=O)oc1C/C=N/OCc1cccc(Cl)c1Cl,79.0,107.5,90.2,12.6*,99.2
FC(F)(F)c1cc(C(F)(F)F)c2ccc(N3CCN(c4ncccn4)CC3)nc2n1,·,54.6,63.7,·,·
O=C(CNc1ccccc1)N/N=C/c1ccc([N+](=O)[O-])o1,·,2.6*,4.2,·,·
CCOc1ccc(CC2S/C(=N/c3ccccn3)NC2=O)cc1 (stereo not drawn),72.2,101.4,99.8,94.3,96.1
O=C(/C=C/c1ccc(Br)cc1)NC(=S)NNC(=O)c1ccco1,61.0,35.9,45.2,36.0*,72.7
